Assay results pooled from the literature.
Protocols differ between the studies behind these lines.
Target: Serine/threonine-protein kinase ICK (CILK1, Homo sapiens, UniProt Q9UPZ9)
Sequence (Q9UPZ9 1-632, as in one of the studies): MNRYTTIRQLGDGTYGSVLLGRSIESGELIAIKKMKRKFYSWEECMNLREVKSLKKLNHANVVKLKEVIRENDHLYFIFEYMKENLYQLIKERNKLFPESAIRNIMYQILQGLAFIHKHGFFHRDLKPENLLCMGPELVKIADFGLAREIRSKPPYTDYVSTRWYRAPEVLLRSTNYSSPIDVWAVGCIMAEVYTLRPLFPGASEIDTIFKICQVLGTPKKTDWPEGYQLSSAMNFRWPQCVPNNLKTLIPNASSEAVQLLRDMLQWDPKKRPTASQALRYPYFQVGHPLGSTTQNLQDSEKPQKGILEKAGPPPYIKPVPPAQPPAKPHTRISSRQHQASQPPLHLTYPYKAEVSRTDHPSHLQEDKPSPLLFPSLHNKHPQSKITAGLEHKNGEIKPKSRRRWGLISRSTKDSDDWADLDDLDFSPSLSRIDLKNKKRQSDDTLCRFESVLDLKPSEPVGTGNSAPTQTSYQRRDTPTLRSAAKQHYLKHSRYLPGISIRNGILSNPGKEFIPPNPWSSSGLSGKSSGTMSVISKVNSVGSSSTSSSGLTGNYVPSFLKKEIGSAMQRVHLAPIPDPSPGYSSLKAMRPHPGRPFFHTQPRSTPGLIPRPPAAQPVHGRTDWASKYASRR

| Structure (SMILES) | assay | setting | remaining binding [%] |
| --- | --- | --- | --- |
| Nc1cnc(N2CCc3cc(S(=O)(=O)Nc4c(F)cc(Cl)cc4F)cc(N4CCCC4=O)c32)nc1 | cell-free assay, competition with immobilised ligand | 1 µM | 80 |
| CN(C)c1nccc(-c2cnc3ncccn23)n1 | binding | 1 µM | 81 |
| Cc1cnc(Nc2ccc(C(=O)N3CCC(N4CCCC4)CC3)cc2)nc1-c1cc2ccccc2s1 | binding, competition with immobilised ligand | 1 µM | 64 |
| c1cnn2ncc(-c3ccnc(N4CCC45COC5)n3)c2c1 | binding | 1 µM | 69 |
| O=C(Nc1c[nH]nc1C(=O)NC1CCNCC1)c1cc(F)cc(F)c1 | binding, competition with immobilised ligand | 1 µM | 84 |
| CN(C)C(=O)Cn1cc(-c2nc([C@@](C)(c3ccc(-c4cnc(N)nc4)cc3)C3CC3)no2)cn1 | binding, competition with immobilised ligand | 1 µM | 100 |
| C[C@@H]1CCN(c2nccc(-c3cnn4ncccc34)n2)C1 | binding | 1 µM | 58 |
| O=C(NCCCN1CCOCC1)c1ccc(Nc2ncc(Cl)c(-c3ccc(Cl)s3)n2)cc1 | binding, competition with immobilised ligand | 1 µM | 62 |
| CC1CCCN1c1nccc(-c2cnn3ncccc23)n1 (stereo not drawn) | binding | 1 µM | 100 |
| COc1ncc2cc3ccccc3nc2c1C#N | binding, competition with immobilised ligand | 5 µM | 90 |
| O=C(c1ccc(Nc2ncc(Cl)c(-c3ccc(Cl)s3)n2)cc1)N1CCC(N2CCCC2)CC1 | binding, competition with immobilised ligand | 1 µM | 32 |
| CN(C)c1nccc(-c2cnn3ncccc23)n1 | binding | 1 µM | 91 |
| CS(=O)(=O)NCC[C@H](NC(=O)c1cncc2c1cnn2-c1ccc(F)cc1)c1ccnc(S(C)(=O)=O)c1 | binding, competition with immobilised ligand | 1 µM | 100 |
| C[C@@H](c1ccc(-n2cnc3c(N)ncnc32)cc1)N1CCc2nn(C)c(Cc3ccccc3)c2C1=O | binding, competition with immobilised ligand | 0.1 µM | 48 |
| CCOCCn1cc(C(=O)Nc2ccc(-n3nc(-c4cccnc4)cc3C(F)(F)F)cn2)ccc1=O | cell-free assay, competition with immobilised ligand | 1 µM | 99 |
| CN(C)c1ncc(F)c(-c2cnn3ncccc23)n1 | binding | 1 µM | 89 |
| COc1cnc(Nc2cccc(S(N)(=O)=O)c2)nc1N1CCN(c2ccccc2)CC1 | binding, competition with immobilised ligand | 1 µM | 72 |
| Cc1c(NC(=O)c2cc(C(N)=O)nc3cc(F)ccc23)c(C(F)(F)F)nn1Cc1ccc(C(C)(C)C)cc1 | cell-free assay, competition with immobilised ligand | 1 µM | 61 |
| Nc1ncc2c(n1)-c1c([nH]c3ccc(C#CC4CC4)cc13)CCCC2 | binding, competition with immobilised ligand | 1 µM | 98 |
| O=C(Nc1cccnn1)N1CCC(=Cc2cccc(Oc3ccc(C(F)(F)F)cn3)c2)CC1 | cell-free assay, competition with immobilised ligand | 1 µM | 91 |
| CCN1CCN(Cc2ccc(C(=O)Nc3ccc(C)c(Oc4ccc5c(c4)CC(=O)N5)c3)cc2C(F)(F)F)CC1 | binding, competition with immobilised ligand | 1 µM | 100 |
